Active and inactive are the calls of the source.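 How the source made its calls: active means compounds dimming the MITF-driven luciferase signal, with fitted AC50 at most twice the top tested dose; inconclusive means flat curves with moderate signal drop, or poor-quality fits; inactive means the rest.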

The subject of the first assay is SK-MEL-5 TRPM1-promoter luciferase reporter, 24 h. The assay is described as follows: TRPM1 promoter luciferase signal reduction, dose response, MITF inhibitor project, cell-based, SK-MEL-5, dry powder samples, set 2 (AID 624290).
Conditions: not given
A digest of the protocol:
(§1)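 Detection: SteadyGlo luciferase luminescence. Material: TRPM1 promoter–luciferase reporter stably expressed in SK-MEL-5 melanoma cells. Incubation: compound pinned one day after plating, 24 h exposure at 37 °C. Read-out basis: luminescence change reflecting TRPM1 promoter activity, decrease as inhibition. Benchmarks: parthenolide positive control.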
Regarding `O=C(NC1=C(c2ccccc2)C(=O)c2ccccc2C1=O)c1ccco1`, the AC50 was 6.33 µM.

Take `C=C1C(=O)OC2C1CC/C(C)=C\CCC1(C)OC21` (configuration not stated): the AC50 is 5.01 µM.

Consider `COc1ccc(C2=C(NC(=O)c3ccc(OC)cc3-c3cccc(OC)c3)C(=O)c3ccccc3C2=O)cc1`, for which the AC50 was > 70 µM (inactive).

Take `O=C1C(NS(=O)(=O)c2ccc(Br)cc2)=C(c2ccc(OC(F)(F)F)cc2)C(=O)c2ccccc21`: the AC50 was 10.4 µM.

Consider `O=C(NC1=C(c2ccccc2)C(=O)c2ccccc2C1=O)c1ccc(Br)cc1`, for which the AC50 was 9.43 µM.

Regarding `NC1=C(c2ccc(OC(F)(F)F)cc2)C(=O)c2ccccc2C1=O`, the AC50 was 20.9 µM.

Take `CCN(CC)CCCCNC1=C(Nc2ccccc2)C(=O)c2ccccc2C1=O`: the AC50 is 5.75 µM.

With `CC1CCN(CC(CS(=O)(=O)c2ccc([N+](=O)[O-])cc2)N2CCC(C)CC2)CC1` (configuration not stated), the AC50 was 3.87 µM.

In the case of `O=C(CNc1cccc2ccccc12)N/N=C/c1ccc([N+](=O)[O-])o1`, the AC50 is 1.52 µM.

Turning to `CCN1CCN(C2=C(N(C)C(C)=O)C(=O)c3ccccc3C2=O)CC1`, the AC50 was 0.561 µM.

With `COc1cccc(-c2cc(C(=O)NC3=C(Cl)C(=O)c4ccccc4C3=O)ccc2OC)c1`, the AC50 is 2.5 µM.

System in a further assay: not listed separately
Described as above. The following applies: SK-MEL-5 TRPM1-promoter luciferase reporter, 24 h; at 35 µM (top of the series). An outline of the steps: as §1
As for `O=C(NC1=C(N2CCCCC2)C(=O)c2ccccc2C1=O)c1ccc(Br)cc1`, the activity change, negative = inhibition is -0.221% (inactive).

The values are drawn from PubChem BioAssay AID624290 (Broad Institute, 2012).
